Data as given in ChEMBL document CHEMBL1126842, “Inhibition of herpes simplex virus type 1 ribonucleotide reductase by substituted tetrapeptide derivatives” (J Med Chem, 1993).
Where a SMILES comes first, the peptide text is derived from it. [ ]: non-standard residue; d: D form. The star is where a group is joined. ξ: configuration not given here. Asp(3,3-Me2) = CC(C)(C(=O)O)[C@H](N)C(=O)O; Cyclohexanecarbonyl = O=C(C1CCCCC1)*; Butanoyl(2-Et) = CCC(CC)C(=O)*; Thr(3ξ) = CC(O)[C@H](N)C(=O)O; Tle = CC(C)(C)[C@H](N)C(=O)O; Leu(ol) = CC(C)C[C@H](N)CO; Isovaleryl = CC(C)CC(=O)*; Isobutyryl = CC(C)C(=O)*; Piperidide = C1CCN(*)CC1; Pyrrolidide = C1CCN(*)C1; X1 = CC(C)C(C(=O)*)C(C)C; Bn = c1ccc(C*)cc1

Target: T1, Ribonucleoside-diphosphate reductase large subunit (Homo sapiens, UniProt P23921)
T1 sequence (P23921 whole entry): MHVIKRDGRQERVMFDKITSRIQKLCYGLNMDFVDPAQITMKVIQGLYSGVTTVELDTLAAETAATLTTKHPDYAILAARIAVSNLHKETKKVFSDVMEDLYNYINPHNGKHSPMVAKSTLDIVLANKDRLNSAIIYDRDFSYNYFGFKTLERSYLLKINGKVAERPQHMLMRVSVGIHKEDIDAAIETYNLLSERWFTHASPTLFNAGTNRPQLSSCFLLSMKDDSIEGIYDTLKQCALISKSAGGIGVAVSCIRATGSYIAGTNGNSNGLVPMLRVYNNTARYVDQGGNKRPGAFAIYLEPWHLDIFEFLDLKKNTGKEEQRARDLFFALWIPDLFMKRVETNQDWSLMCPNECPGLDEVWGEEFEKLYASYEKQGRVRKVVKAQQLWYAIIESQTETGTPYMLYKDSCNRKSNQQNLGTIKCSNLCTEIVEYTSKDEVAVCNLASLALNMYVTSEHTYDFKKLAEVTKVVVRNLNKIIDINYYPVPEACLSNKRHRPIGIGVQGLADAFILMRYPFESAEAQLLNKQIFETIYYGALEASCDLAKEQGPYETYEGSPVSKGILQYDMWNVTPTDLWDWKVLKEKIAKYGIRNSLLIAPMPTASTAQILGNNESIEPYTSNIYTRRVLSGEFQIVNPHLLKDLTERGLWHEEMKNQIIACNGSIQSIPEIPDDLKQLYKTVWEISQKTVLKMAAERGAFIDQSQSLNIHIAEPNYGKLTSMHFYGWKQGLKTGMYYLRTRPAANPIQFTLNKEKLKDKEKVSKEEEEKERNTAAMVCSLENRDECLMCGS
Assay: Tested for inhibition of human ribonucleotide reductase
With `CCC(CC)C(=O)N[C@H](C(=O)N[C@@H](CC(=O)N1CCCC1)C(=O)N[C@@H](CC(=O)O)C(=O)N[C@@H](CC(C)C)C(=O)O)[C@@H](C)CC` ({Butanoyl(2-Et)}-ID(Pyrrolidide)DL-OH) the IC50 was greater than 1000 µM.
In the case of `CCC(CC)C(=O)N[C@H](C(=O)N[C@@H](CC(=O)N1CCCC1)C(=O)N[C@@H](CC(=O)O)C(=O)N[C@@H](CC(C)C)C(=O)O)C(C)(C)C` ({Butanoyl(2-Et)}-[Tle]D(Pyrrolidide)DL-OH), the IC50 is reported as greater than 1000 µM.

System: not listed separately
Assay: Inhibition of Herpes simplex virus type 1 ribonucleotide reductase
Assay type: functional, Human alphaherpesvirus 1
Procedure, shortened: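 IC50 taken as the mean of at least three separate determinations, with standard deviation from the mean reported; one entry came from a single determination.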
In the case of `CCC(CC)C(=O)N[C@H](C(=O)N[C@@H](CC(=O)N1CCCC1)C(=O)N[C@@H](CC(=O)O)C(=O)NCCC(C)(C)C)C(C)(C)C`, the IC50 is reported as 19 µM.
Molecule `CCC(CC)C(=O)N[C@H](C(=O)N[C@@H](CC(=O)N1CCCC1)C(=O)N[C@@H](CC(=O)O)C(=O)NC(CO)CO)C(C)(C)C` has an IC50 greater than 1000 µM.
With `CCC(CC)C(=O)N[C@H](C(=O)N[C@@H](CCC1CCCC1)C(=O)N[C@@H](CC(=O)O)C(=O)N[C@@H](CC(C)C)C(=O)O)C(C)(C)C` the IC50 was 64 µM.
Molecule `CCC(CC)C(=O)N[C@H](C(=O)N[C@@H](CC(=O)N1CCCC1)C(=O)N[C@@H](CC(=O)O)C(=O)N[C@H](CO)CC(C)(C)C)C(C)(C)C` has an IC50 of 1.9 µM.
Molecule `CCC(CC)C(=O)N[C@H](C(=O)N[C@@H](CC(=O)N1CCCC1)C(=O)N[C@@H](CC(=O)O)C(=O)N[C@H](CO)CC1CCCCC1)C(C)(C)C` has an IC50 of 8.1 µM.
In the case of `CCC(CC)C(=O)N[C@H](C(=O)N[C@@H](CC(=O)C1CCCC1)C(=O)N[C@@H](CC(=O)O)C(=O)N[C@@H](CC(C)C)C(=O)O)C(C)(C)C`, the IC50 is reported as 1.3 µM.
Molecule `CC(C)C[C@H](NC(=O)[C@H](CC(=O)O)NC(=O)[C@H](CC(N)=O)NC(=O)[C@@H](NC(=O)[C@@H](NC(=O)[C@H](C)NC(=O)CNC(=O)[C@H](C)NC(=O)[C@@H](N)Cc1ccc(O)cc1)C(C)C)C(C)C)C(=O)O` has an IC50 of 38 µM.
With `CC[C@H](C)[C@H](NC(C)=O)C(=O)N[C@@H](CC(=O)N1CCCC1)C(=O)N[C@@H](CC(=O)O)C(=O)N[C@@H](CC(C)C)C(=O)O` (Ac-ID(Pyrrolidide)DL-OH) the IC50 was greater than 1000 µM.
Work on `CC[C@H](C)[C@H](NC(=O)C1CCCCC1)C(=O)N[C@@H](CC(=O)N1CCCC1)C(=O)N[C@@H](CC(=O)O)C(=O)N[C@@H](CC(C)C)C(=O)O` (Cyclohexanecarbonyl-ID(Pyrrolidide)DL-OH) yielded an IC50 of 1.5 µM.
Work on `CC[C@H](C)[C@H](NC(=O)[C@@H](N)C(C)C)C(=O)N[C@@H](CC(=O)N1CCCC1)C(=O)N[C@@H](CC(=O)O)C(=O)N[C@@H](CC(C)C)C(=O)O` (H-VID(Pyrrolidide)DL-OH) yielded an IC50 of 13 µM.
Molecule `CC(C)C[C@H](NC(=O)[C@H](CC(=O)O)NC(=O)[C@H](CC(N)=O)NC(=O)[C@@H](N)C(C)C)C(=O)O` (H-VNDL-OH) has an IC50 greater than 2000 µM.
Work on `CC[C@H](C)[C@H](NC(=O)C(C)C)C(=O)N[C@@H](CC(=O)N1CCCC1)C(=O)N[C@@H](CC(=O)O)C(=O)N[C@@H](CC(C)C)C(=O)O` (Isobutyryl-ID(Pyrrolidide)DL-OH) yielded an IC50 of 10 µM.
`CC[C@H](C)[C@H](NC(=O)CC(C)C)C(=O)N[C@@H](CC(=O)N1CCCC1)C(=O)N[C@@H](CC(=O)O)C(=O)N[C@@H](CC(C)C)C(=O)O` (Isovaleryl-ID(Pyrrolidide)DL-OH) showed an IC50 of 3 µM.
Molecule `CC[C@H](C)[C@H](NC(=O)C(C(C)C)C(C)C)C(=O)N[C@@H](CC(=O)N1CCCC1)C(=O)N[C@@H](CC(=O)O)C(=O)N[C@@H](CC(C)C)C(=O)O` (X1-ID(Pyrrolidide)DL-OH) has an IC50 of 2 µM.
In the case of `CCC(CC)C(=O)N[C@@H](C)C(=O)N[C@@H](CC(=O)N1CCCC1)C(=O)N[C@@H](CC(=O)O)C(=O)N[C@@H](CC(C)C)C(=O)O` ({Butanoyl(2-Et)}-AD(Pyrrolidide)DL-OH), the IC50 is reported as 11 µM.
For `CCC(CC)C(=O)N[C@@H](CC(=O)O)C(=O)N[C@@H](CC(=O)N1CCCC1)C(=O)N[C@@H](CC(=O)O)C(=O)N[C@@H](CC(C)C)C(=O)O` ({Butanoyl(2-Et)}-DD(Pyrrolidide)DL-OH), the IC50 was 6.1 µM.
Molecule `CCC(CC)C(=O)NCC(=O)N[C@@H](CC(=O)N1CCCC1)C(=O)N[C@@H](CC(=O)O)C(=O)N[C@@H](CC(C)C)C(=O)O` ({Butanoyl(2-Et)}-GD(Pyrrolidide)DL-OH) has an IC50 of 77 µM.
`CCC(CC)C(=O)N[C@H](C(=O)N[C@@H](CC(=O)N1CCCC1)C(=O)N[C@@H](CC(=O)O)C(=O)N[C@@H](CC(C)C)C(=O)O)[C@@H](C)CC` ({Butanoyl(2-Et)}-ID(Pyrrolidide)DL-OH) gave an IC50 of 1.5 µM.
In the case of `CCC(CC)C(=O)N[C@@H](CCCCN)C(=O)N[C@@H](CC(=O)N1CCCC1)C(=O)N[C@@H](CC(=O)O)C(=O)N[C@@H](CC(C)C)C(=O)O` ({Butanoyl(2-Et)}-KD(Pyrrolidide)DL-OH), the IC50 is reported as 14 µM.
Molecule `CCC(CC)C(=O)N[C@H](C(=O)N[C@@H](CC(=O)N1CCCC1)C(=O)N[C@@H](CC(=O)O)C(=O)N[C@@H](CC(C)C)C(=O)O)[C@@H](C)O` ({Butanoyl(2-Et)}-TD(Pyrrolidide)DL-OH) has an IC50 of 4.4 µM.
`CCC(CC)C(=O)N[C@H](C(=O)N[C@@H](CC(=O)N1CCCC1)C(=O)N[C@@H](CC(=O)O)C(=O)N[C@@H](CC(C)C)C(=O)O)C(C)OCc1ccccc1` (stereo partly drawn) ({Butanoyl(2-Et)}-[Thr(3ξ)](Bn)D(Pyrrolidide)DL-OH) gave an IC50 of 3.1 µM.
`CCNC(=O)C[C@H](NC(=O)[C@@H](NC(=O)C(CC)CC)C(C)(C)C)C(=O)N[C@@H](CC(=O)O)C(=O)N[C@@H](CC(C)C)C(=O)O` ({Butanoyl(2-Et)}-[Tle]D(NHEt)DL-OH) gave an IC50 of 6.9 µM.
In the case of `CCOC(=O)C[C@H](NC(=O)[C@@H](NC(=O)C(CC)CC)C(C)(C)C)C(=O)N[C@@H](CC(=O)O)C(=O)N[C@@H](CC(C)C)C(=O)O` ({Butanoyl(2-Et)}-[Tle]D(OEt)DL-OH), the IC50 is reported as 4.7 µM.
For `CCC(CC)C(=O)N[C@H](C(=O)N[C@@H](CC(=O)N1CCCCC1)C(=O)N[C@@H](CC(=O)O)C(=O)N[C@@H](CC(C)C)C(=O)O)C(C)(C)C` ({Butanoyl(2-Et)}-[Tle]D(Piperidide)DL-OH), the IC50 was 1.3 µM.
`CCC(CC)C(=O)N[C@H](C(=O)N[C@@H](CC(=O)N1CCCC1)C(=O)N[C@@H](C)C(=O)N[C@@H](CC(C)C)C(=O)O)C(C)(C)C` ({Butanoyl(2-Et)}-[Tle]D(Pyrrolidide)AL-OH) showed an IC50 greater than 1000 µM.
`CCC(CC)C(=O)N[C@H](C(=O)N[C@@H](CC(=O)N1CCCC1)C(=O)N[C@@H](CC(=O)O)C(=O)N[C@@H](C)C(=O)O)C(C)(C)C` ({Butanoyl(2-Et)}-[Tle]D(Pyrrolidide)DA-OH) gave an IC50 greater than 1000 µM.
Molecule `CCC(CC)C(=O)N[C@H](C(=O)N[C@@H](CC(=O)N1CCCC1)C(=O)N[C@@H](CC(=O)O)C(=O)N[C@@H](CC(C)C)C(=O)O)C(C)(C)C` ({Butanoyl(2-Et)}-[Tle]D(Pyrrolidide)DL-OH) has an IC50 of 0.6 µM.
`CCC(CC)C(=O)N[C@H](C(=O)N[C@@H](CC(=O)N1CCCC1)C(=O)N[C@@H](CC(=O)O)C(=O)N[C@H](CO)CC(C)C)C(C)(C)C` ({Butanoyl(2-Et)}-[Tle]D(Pyrrolidide)D[Leu(ol)]) gave an IC50 of 5.6 µM.
`CCC(CC)C(=O)N[C@H](C(=O)N[C@@H](CC(=O)N1CCCC1)C(=O)N[C@@H](CCC(=O)O)C(=O)N[C@@H](CC(C)C)C(=O)O)C(C)(C)C` ({Butanoyl(2-Et)}-[Tle]D(Pyrrolidide)EL-OH) gave an IC50 greater than 1000 µM.
Molecule `CCC(CC)C(=O)N[C@H](C(=O)N[C@@H](CC(=O)N1CCCC1)C(=O)N[C@H](C(=O)N[C@@H](CC(C)C)C(=O)O)C(C)(C)C(=O)O)C(C)(C)C` ({Butanoyl(2-Et)}-[Tle]D(Pyrrolidide)[Asp(3,3-Me2)]L-OH) has an IC50 of 0.18 µM.
Molecule `CCC(CC)C(=O)N[C@H](C(=O)N[C@@H](CCC(=O)N1CCCC1)C(=O)N[C@@H](CC(=O)O)C(=O)N[C@@H](CC(C)C)C(=O)O)C(C)(C)C` ({Butanoyl(2-Et)}-[Tle]E(Pyrrolidide)DL-OH) has an IC50 greater than 1000 µM.
With `CCC(CC)C(=O)N[C@H](C(=O)N[C@@H](CC(N)=O)C(=O)N[C@@H](CC(=O)O)C(=O)N[C@@H](CC(C)C)C(=O)O)C(C)(C)C` ({Butanoyl(2-Et)}-[Tle]NDL-OH) the IC50 was 100 µM.
H-AGAVVNDL-OH showed an IC50 of 280 µM.
Molecule H-AVVNDL-OH has an IC50 of 190 µM.
H-GAVVNDL-OH gave an IC50 of 220 µM.
For H-YAGAVVND-OH, the IC50 was greater than 2000 µM.
